Measured values from ChEMBL document CHEMBL4257493, “Discovery of 7-hydroxyaporphines as conformationally restricted ligands for beta-1 and beta-2 adrenergic receptors” (Medchemcomm, 2018).

Legend:
[1] = molecular target: T1, Beta-2 adrenergic receptor (Homo sapiens, UniProt P07550); assay: Binding affinity to andrenergic beta2 receptor (unknown origin) assessed as inhibition of radioligand binding by radioligand competition binding assay
Target sequence in this assay (P07550 whole entry): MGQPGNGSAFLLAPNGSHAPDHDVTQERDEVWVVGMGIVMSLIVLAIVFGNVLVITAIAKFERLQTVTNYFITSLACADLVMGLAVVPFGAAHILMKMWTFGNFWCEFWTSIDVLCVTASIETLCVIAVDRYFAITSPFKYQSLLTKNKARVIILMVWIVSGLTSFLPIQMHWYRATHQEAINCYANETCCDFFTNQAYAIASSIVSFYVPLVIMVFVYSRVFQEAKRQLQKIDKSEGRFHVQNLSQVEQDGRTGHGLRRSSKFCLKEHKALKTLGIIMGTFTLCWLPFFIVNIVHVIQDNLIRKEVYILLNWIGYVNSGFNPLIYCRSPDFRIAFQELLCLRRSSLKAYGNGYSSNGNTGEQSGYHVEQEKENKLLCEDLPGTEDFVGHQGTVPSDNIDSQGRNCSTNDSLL

[2] = molecular target: Alpha-2C adrenergic receptor (Homo sapiens) (UniProt P18825); assay: Binding affinity to andrenergic alpha2C receptor (unknown origin) assessed as inhibition of radioligand binding by radioligand competition binding assay; details: concentration not given here
[3] = molecular target: D(4) dopamine receptor (Homo sapiens) (UniProt P21917); assay: Binding affinity to dopamine D4 receptor (unknown origin) assessed as inhibition of radioligand binding by radioligand competition binding assay; details: concentration not given here
[4] = molecular target: Muscarinic acetylcholine receptor M1 (Homo sapiens) (UniProt P11229); assay: Binding affinity to muscarinic M1 receptor (unknown origin) assessed as inhibition of radioligand binding by radioligand competition binding assay; details: concentration not given here
[5] = molecular target: T2, Beta-1 adrenergic receptor (Homo sapiens, UniProt P08588); assay: Binding affinity to andrenergic beta1 receptor (unknown origin) assessed as inhibition of radioligand binding at 10 uM by radioligand competition binding assay
[6] = molecular target: Muscarinic acetylcholine receptor M4 (Homo sapiens) (UniProt P08173); assay: Binding affinity to muscarinic M4 receptor (unknown origin) assessed as inhibition of radioligand binding by radioligand competition binding assay; details: concentration not given here
[7] = molecular target: Sodium-dependent noradrenaline transporter (Homo sapiens) (UniProt P23975); assay: Binding affinity to NET (unknown origin) assessed as inhibition of radioligand binding by radioligand competition binding assay; details: concentration not given here
[8] = molecular target: T1, Beta-2 adrenergic receptor; assay: Binding affinity to andrenergic beta2 receptor (unknown origin) assessed as inhibition of radioligand binding at 10 uM by radioligand competition binding assay
Target sequence in this assay (P07550 whole entry, looked up): as the sequence (P07550 whole entry) above

[9] = molecular target: D(3) dopamine receptor (Homo sapiens) (UniProt P35462); assay: Binding affinity to dopamine D3 receptor (unknown origin) assessed as inhibition of radioligand binding by radioligand competition binding assay; details: concentration not given here
[10] = molecular target: Muscarinic acetylcholine receptor M2 (Homo sapiens) (UniProt P08172); assay: Binding affinity to muscarinic M2 receptor (unknown origin) assessed as inhibition of radioligand binding by radioligand competition binding assay; details: concentration not given here
[11] = molecular target: 5-hydroxytryptamine receptor 3A (Homo sapiens) (UniProt P46098); assay: Binding affinity to 5-HT3 receptor (unknown origin) assessed as inhibition of radioligand binding by radioligand competition binding assay; details: concentration not given here
[12] = molecular target: 5-hydroxytryptamine receptor 7 (Homo sapiens, UniProt P34969); assay: Binding affinity to 5-HT7 receptor (unknown origin) assessed as inhibition of radioligand binding by radioligand competition binding assay
[13] = molecular target: Beta-3 adrenergic receptor (Homo sapiens, UniProt P13945); assay: Binding affinity to andrenergic beta3 receptor (unknown origin) assessed as inhibition of radioligand binding by radioligand competition binding assay
[14] = molecular target: Sigma non-opioid intracellular receptor 1 (Homo sapiens) (UniProt Q99720); assay: Binding affinity to sigma1 receptor (unknown origin) assessed as inhibition of radioligand binding by radioligand competition binding assay; details: concentration not given here
[15] = molecular target: T2, Beta-1 adrenergic receptor; assay: Displacement of [3H]-CGP-12177 from human beta1-adrenergic receptor
[16] = molecular target: Sodium-dependent dopamine transporter (Homo sapiens) (UniProt Q01959); assay: Binding affinity to DAT (unknown origin) assessed as inhibition of radioligand binding by radioligand competition binding assay; details: concentration not given here
[17] = molecular target: Alpha-1B adrenergic receptor (Homo sapiens) (UniProt P35368); assay: Binding affinity to andrenergic alpha1B receptor (unknown origin) assessed as inhibition of radioligand binding by radioligand competition binding assay; details: concentration not given here
[18] = molecular target: Mu-type opioid receptor (Homo sapiens) (UniProt P35372); assay: Binding affinity to MOR (unknown origin) assessed as inhibition of radioligand binding by radioligand competition binding assay; details: concentration not given here
[19] = molecular target: Alpha-1D adrenergic receptor (Homo sapiens) (UniProt P25100); assay: Binding affinity to andrenergic alpha1D receptor (unknown origin) assessed as inhibition of radioligand binding by radioligand competition binding assay; details: concentration not given here
Homo sapiens = organism: Homo sapiens; assay: Binding affinity to GABAA receptor (unknown origin) assessed as inhibition of radioligand binding by radioligand competition binding assay; details: concentration not given here
[20] = molecular target: Translocator protein (Homo sapiens) (UniProt P30536); assay: Binding affinity to PBR (unknown origin) assessed as inhibition of radioligand binding by radioligand competition binding assay; details: concentration not given here
[21] = molecular target: T1, Beta-2 adrenergic receptor; assay: Antagonist activity at human beta2-adrenergic receptor expressed in CHO-K1 cells assessed as decrease in procaterol-induced cAMP accumulation after 20 mins by HTRF assay; format: functional, cell-based
In short: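 Contract functional assay on human beta2 receptor expressed in CHO cells, with antagonist mode against agonist-stimulated cAMP. Incubation 20 min at 37 °C in HBSS, 5 mM HEPES, 0.1% BSA, 100 µM IBMX, pH 7.4, with 0.40% DMSO vehicle. HTRF quantitation of cAMP accumulation; dose-response curves.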
Target sequence in this assay (P07550 whole entry): as above

[22] = molecular target: 5-hydroxytryptamine receptor 1E (Homo sapiens) (UniProt P28566); assay: Binding affinity to 5-HT1E receptor (unknown origin) assessed as inhibition of radioligand binding by radioligand competition binding assay; details: concentration not given here
[23] = molecular target: 5-hydroxytryptamine receptor 5A (Homo sapiens) (UniProt P47898); assay: Binding affinity to 5-HT5A receptor (unknown origin) assessed as inhibition of radioligand binding by radioligand competition binding assay; details: concentration not given here
[24] = molecular target: Histamine H4 receptor (Homo sapiens) (UniProt Q9H3N8); assay: Binding affinity to histamine H4 receptor (unknown origin) assessed as inhibition of radioligand binding by radioligand competition binding assay; details: concentration not given here
[25] = molecular target: T3, 5-hydroxytryptamine receptor 1D (Homo sapiens, UniProt P28221); assay: Binding affinity to 5-HT1D receptor (unknown origin) assessed as inhibition of radioligand binding at 10 uM by radioligand competition binding assay
[26] = molecular target: Muscarinic acetylcholine receptor M5 (Homo sapiens) (UniProt P08912); assay: Binding affinity to muscarinic M5 receptor (unknown origin) assessed as inhibition of radioligand binding by radioligand competition binding assay; details: concentration not given here
[27] = molecular target: Histamine H2 receptor (Homo sapiens) (UniProt P25021); assay: Binding affinity to histamine H2 receptor (unknown origin) assessed as inhibition of radioligand binding by radioligand competition binding assay; details: concentration not given here
[28] = molecular target: 5-hydroxytryptamine receptor 2B (Homo sapiens, UniProt P41595); assay: Binding affinity to 5-HT2B receptor (unknown origin) assessed as inhibition of radioligand binding by radioligand competition binding assay
[29] = molecular target: 5-hydroxytryptamine receptor 2C (Homo sapiens) (UniProt P28335); assay: Binding affinity to 5-HT2C receptor (unknown origin) assessed as inhibition of radioligand binding by radioligand competition binding assay; details: concentration not given here
[30] = molecular target: Histamine H3 receptor (Homo sapiens) (UniProt Q9Y5N1); assay: Binding affinity to histamine H3 receptor (unknown origin) assessed as inhibition of radioligand binding by radioligand competition binding assay; details: concentration not given here
[31] = molecular target: T3, 5-hydroxytryptamine receptor 1D; assay: Binding affinity to 5-HT1D receptor (unknown origin) assessed as inhibition of radioligand binding by radioligand competition binding assay

T3 sequence (P28221 whole entry): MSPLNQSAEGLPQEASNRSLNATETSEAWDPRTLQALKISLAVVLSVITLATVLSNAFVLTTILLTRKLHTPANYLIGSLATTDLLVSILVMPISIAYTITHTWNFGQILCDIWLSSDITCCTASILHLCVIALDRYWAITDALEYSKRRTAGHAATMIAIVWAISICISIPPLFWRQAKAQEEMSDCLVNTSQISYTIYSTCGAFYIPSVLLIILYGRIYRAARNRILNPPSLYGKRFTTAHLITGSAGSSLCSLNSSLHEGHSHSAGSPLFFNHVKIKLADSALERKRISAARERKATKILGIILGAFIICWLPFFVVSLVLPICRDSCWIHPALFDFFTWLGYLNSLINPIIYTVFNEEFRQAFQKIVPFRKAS
Sequence of D(3) dopamine receptor (Homo sapiens) (P35462 whole entry): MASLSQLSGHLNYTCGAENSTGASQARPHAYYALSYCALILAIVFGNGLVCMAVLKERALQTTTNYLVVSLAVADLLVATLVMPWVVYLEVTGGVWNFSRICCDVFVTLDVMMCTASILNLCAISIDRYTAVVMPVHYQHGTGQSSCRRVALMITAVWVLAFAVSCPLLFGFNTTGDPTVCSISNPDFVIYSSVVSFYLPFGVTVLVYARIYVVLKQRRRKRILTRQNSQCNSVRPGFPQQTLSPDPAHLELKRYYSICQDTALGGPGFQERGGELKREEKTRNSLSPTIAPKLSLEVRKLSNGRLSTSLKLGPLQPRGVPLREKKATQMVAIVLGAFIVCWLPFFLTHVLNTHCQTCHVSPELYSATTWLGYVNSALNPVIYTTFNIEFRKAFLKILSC
Sequence of Sigma non-opioid intracellular receptor 1 (Homo sapiens) (Q99720 whole entry): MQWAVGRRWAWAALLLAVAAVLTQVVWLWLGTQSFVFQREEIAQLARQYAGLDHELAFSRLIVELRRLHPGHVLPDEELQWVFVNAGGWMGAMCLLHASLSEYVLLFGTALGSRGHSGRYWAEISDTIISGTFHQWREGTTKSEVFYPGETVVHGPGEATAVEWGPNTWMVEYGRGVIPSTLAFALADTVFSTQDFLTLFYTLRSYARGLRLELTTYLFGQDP
Sequence of Muscarinic acetylcholine receptor M4 (Homo sapiens) (P08173 whole entry): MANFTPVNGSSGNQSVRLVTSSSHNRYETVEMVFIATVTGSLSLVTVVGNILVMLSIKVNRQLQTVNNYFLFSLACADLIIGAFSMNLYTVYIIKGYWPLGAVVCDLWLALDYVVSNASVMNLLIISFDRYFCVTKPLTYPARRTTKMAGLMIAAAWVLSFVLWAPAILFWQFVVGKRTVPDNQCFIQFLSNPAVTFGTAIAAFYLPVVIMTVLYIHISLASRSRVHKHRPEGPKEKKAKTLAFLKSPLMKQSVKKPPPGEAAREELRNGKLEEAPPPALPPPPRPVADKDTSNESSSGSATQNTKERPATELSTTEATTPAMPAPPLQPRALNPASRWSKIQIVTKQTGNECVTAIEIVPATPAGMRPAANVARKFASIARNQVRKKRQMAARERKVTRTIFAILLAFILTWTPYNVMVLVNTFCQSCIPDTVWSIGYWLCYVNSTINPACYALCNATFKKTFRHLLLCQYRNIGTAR
Sequence of 5-hydroxytryptamine receptor 5A (Homo sapiens) (P47898 whole entry): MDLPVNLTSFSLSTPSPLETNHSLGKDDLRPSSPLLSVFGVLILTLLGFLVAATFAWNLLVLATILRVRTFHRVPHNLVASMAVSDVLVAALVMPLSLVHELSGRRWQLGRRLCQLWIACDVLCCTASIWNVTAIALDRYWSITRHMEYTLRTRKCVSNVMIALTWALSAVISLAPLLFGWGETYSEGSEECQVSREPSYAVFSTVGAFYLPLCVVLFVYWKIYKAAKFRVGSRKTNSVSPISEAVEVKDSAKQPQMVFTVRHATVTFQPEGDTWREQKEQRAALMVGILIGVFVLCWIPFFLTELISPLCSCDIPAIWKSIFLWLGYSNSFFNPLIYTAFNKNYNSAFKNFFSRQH
Sequence of Alpha-2C adrenergic receptor (Homo sapiens) (P18825 whole entry): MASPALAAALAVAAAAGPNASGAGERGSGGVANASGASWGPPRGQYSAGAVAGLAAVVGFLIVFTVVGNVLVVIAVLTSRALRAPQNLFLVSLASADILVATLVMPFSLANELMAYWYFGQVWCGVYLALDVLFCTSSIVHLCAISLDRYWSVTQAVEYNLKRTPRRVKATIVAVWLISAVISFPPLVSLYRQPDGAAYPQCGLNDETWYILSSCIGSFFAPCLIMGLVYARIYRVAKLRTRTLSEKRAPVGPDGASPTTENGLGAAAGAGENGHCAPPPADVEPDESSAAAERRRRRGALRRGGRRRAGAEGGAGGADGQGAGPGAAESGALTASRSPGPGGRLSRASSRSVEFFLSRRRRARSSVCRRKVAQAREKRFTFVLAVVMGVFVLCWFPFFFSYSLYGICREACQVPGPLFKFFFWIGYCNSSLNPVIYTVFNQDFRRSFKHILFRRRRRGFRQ
Sequence of Muscarinic acetylcholine receptor M2 (Homo sapiens) (P08172 whole entry): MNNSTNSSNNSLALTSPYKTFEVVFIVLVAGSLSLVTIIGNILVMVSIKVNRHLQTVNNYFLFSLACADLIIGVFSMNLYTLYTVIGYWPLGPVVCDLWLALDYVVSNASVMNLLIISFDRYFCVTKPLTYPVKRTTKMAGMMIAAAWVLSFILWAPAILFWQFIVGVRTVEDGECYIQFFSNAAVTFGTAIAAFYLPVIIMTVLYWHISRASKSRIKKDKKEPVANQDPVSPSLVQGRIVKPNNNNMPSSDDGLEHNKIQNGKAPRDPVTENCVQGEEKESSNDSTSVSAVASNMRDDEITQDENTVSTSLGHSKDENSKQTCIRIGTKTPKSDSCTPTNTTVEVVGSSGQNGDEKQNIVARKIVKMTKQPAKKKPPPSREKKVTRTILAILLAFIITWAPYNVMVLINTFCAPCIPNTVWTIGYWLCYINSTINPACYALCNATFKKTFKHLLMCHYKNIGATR
Sequence of D(4) dopamine receptor (Homo sapiens) (P21917 whole entry): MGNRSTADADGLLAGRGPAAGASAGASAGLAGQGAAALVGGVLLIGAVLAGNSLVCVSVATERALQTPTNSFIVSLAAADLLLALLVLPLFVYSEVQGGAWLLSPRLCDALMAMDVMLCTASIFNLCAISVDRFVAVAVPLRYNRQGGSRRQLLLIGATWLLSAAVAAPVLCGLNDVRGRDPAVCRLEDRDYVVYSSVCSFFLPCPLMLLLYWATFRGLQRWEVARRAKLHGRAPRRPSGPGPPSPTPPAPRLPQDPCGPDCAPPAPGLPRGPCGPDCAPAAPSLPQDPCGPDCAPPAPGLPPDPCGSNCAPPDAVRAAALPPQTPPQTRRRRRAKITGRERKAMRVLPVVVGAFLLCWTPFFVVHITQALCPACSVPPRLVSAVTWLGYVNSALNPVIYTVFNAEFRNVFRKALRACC
Sequence of Histamine H2 receptor (Homo sapiens) (P25021 whole entry): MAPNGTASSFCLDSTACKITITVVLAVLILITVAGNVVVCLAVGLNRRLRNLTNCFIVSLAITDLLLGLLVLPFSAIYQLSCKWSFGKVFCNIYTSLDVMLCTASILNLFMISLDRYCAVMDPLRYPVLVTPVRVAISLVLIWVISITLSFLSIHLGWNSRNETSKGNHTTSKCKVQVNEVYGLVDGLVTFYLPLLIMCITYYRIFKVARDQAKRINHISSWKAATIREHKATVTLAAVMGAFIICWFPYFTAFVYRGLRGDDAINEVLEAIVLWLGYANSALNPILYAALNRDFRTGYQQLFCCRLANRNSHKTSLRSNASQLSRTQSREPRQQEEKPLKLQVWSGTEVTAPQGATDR
Sequence of 5-hydroxytryptamine receptor 2B (P41595 whole entry): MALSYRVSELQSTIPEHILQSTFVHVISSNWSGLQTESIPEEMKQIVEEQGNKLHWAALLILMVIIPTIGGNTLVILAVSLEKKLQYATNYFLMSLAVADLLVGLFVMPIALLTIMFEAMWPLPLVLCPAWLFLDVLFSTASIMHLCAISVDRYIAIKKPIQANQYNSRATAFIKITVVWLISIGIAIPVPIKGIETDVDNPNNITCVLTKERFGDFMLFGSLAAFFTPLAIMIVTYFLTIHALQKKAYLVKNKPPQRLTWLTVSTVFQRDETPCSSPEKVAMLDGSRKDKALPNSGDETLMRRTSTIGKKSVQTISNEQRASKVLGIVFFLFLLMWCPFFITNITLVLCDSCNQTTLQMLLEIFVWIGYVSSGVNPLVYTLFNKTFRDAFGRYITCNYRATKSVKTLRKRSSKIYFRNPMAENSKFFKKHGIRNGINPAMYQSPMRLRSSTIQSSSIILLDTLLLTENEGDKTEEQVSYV

COc1cc2c3c(c1OC)-c1ccccc1[C@@H](O)[C@@H]3NCC2
Ki [1]: 13 nM | inhibition [2]: < 50% | inhibition [3]: < 50% | inhibition [4]: < 50% | inhibition [5]: > 50% | inhibition [6]: < 50% | inhibition [7]: < 50% | inhibition [8]: > 50% | inhibition [9]: < 50% | inhibition [10]: < 50% | inhibition [11]: < 50% | Ki [12]: 120 nM | Ki [13]: 308 nM | inhibition [14]: < 50% | IC50 [15]: 1.7 nM | inhibition [16]: < 50% | inhibition [17]: < 50% | inhibition [18]: < 50% | inhibition [19]: < 50% | inhibition (Homo sapiens): < 50% | inhibition [20]: < 50% | IC50 [21]: 6.9 nM | inhibition [22]: < 50% | inhibition [23]: < 50% | inhibition [24]: < 50% | inhibition [25]: > 50% | inhibition [26]: < 50% | inhibition [27]: < 50% | Ki [28]: 246 nM | inhibition [29]: < 50% | inhibition [30]: < 50% | Ki [31]: 857 nM
